Diaph inh CS: diaphorase inhibitors and chemical oxidizers, primary screen, counter-screen for diaphorase-coupled primary assays, biochemical, uHTS, resorufin fluorescence | diaphorase resazurin-to-resorufin fluorescence, NADH, 16 min; bacterial (C. kluyveri) enzyme, not human | inhibition, % at 20 µM | 190,000 compounds, 0.69% hits | AID 1217, 2008;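 active = primary screen inhibition at 20 µM above a set limit, cut at about 50% in these data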;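 note: plate controls were DMSO with full reaction for no effect and wells lacking NADH for full effect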
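Test system: Clostridium kluyveri diaphorase enzyme / Quantity: diaphorase at 0.14 U/mL in enzyme working solution / Incubation: 16-min room-temperature incubation before reading / Benchmarks: NADH-free wells as positive control, DMSO-only neutral wells / Signal: resorufin fluorescence 544/590 nm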
DTT redox prof: compounds producing H2O2 with reducing agent – biochemical, NIH compound library profiling, artefact control for MLSCN library redox annotation, primary screen. DTT-dependent redox cycling H2O2, phenol red/HRP absorbance; 100% = 100 µM peroxide control, 0% = buffer. activation, % at 10 µM. 200,000 compounds, 0.03% hits;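 active = activation of at least 50% relative to the plate's high and low controls in the primary single-dose screen; inactive = activation below 50%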;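 note: compound incubated with DTT at 0.8 mM final as the reducing agent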
G6PDH counter: L. mesenteroides G6PDH inhibitors, counter-screen for G6PDH-coupled screening assays, biochemical, Leuconostoc mesenteroides enzyme; Purified L. mesenteroides G6PDH, diaphorase/resazurin coupled fluorescence, 45 min; inhibition, % at 5 µM; 200,000 compounds, 0.12% hits; AID 1020, 2008
L major viab: Leishmania major promastigote growth inhibition, primary screen | Leishmania major promastigotes, resazurin fluorescence viability | inhibition, % at 10 µM | AID 1063, 2008 | 200,000 compounds, 9% hits;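 note: promastigotes grown with compound for 44 hours at 28 °C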
Diaph act CS: compounds boosting diaphorase resazurin reduction – biochemical, uHTS, resorufin fluorescence, counter-screen for diaphorase-coupled primary assays, primary screen; activation factor at 20 µM; Diaphorase/resazurin coupled assay, 16 min; active compounds read high; 1 = vehicle wells, 0 = NADH-free wells; 190,000 compounds, 0.005% hits;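 active = diaphorase activity raised at least twofold by the compound at 20 µM; inactive = activation factor below 2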
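Material: purified diaphorase enzyme from Clostridium kluyveri; Also added: 0.114 mM NADH and 0.1 mM resazurin, final amounts; Doses: single compound dose of 20 µM, 1% DMSO final; Times: 16 min enzyme reaction, ambient temperature; Detection: resorufin fluorescence, excitation 544 nm, emission 590 nm; Measure: increased resorufin signal from activators or reducing compounds.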
PfG6PD inh: PfG6PD enzyme inhibitors, primary screen, biochemical, fluorescence intensity, uHTS. inhibition, % at 20 µM. PfGluPho enzyme, NADPH resazurin-diaphorase fluorescence. 350,000 compounds, 0.78% hits. glucose-6-phosphate dehydrogenase-6-phosphogluconolactonase (Plasmodium falciparum 3D7). AID 504690, 2011;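 active = inhibition reaching at least a set limit at 20 µM in the primary screen, cut at about 59% in these data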;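 note: 0% = DMSO wells with substrate and 100% = DMSO wells lacking glucose-6-phosphate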
* marks the source's active call; other numbers are inactive results. Only a selection was taken, and hits are over-represented in it overall. Cut-off read from the data, not from the text of the source, unless noted: active = inhibition above about 50%; inactive = the rest.

Screening Cc1ccc(OCc2nnc(SCc3cc(=O)[nH]c4ccccc34)n2-c2ccccc2)cc1 returned Diaph inh CS 24, DTT redox prof 0, G6PDH counter 2, L major viab 73*, Diaph act CS 0.8 and PfG6PD inh 2.
For CCOC(=O)C1=C(C)NC(C)=C(C(=O)OCC)C1c1sccc1C the results were Diaph inh CS 27, DTT redox prof -4, G6PDH counter -1, L major viab 96*, Diaph act CS 0.7 and PfG6PD inh 3.
Oc1c(Cl)cc(Cl)cc1/C=N/Nc1ncc(Br)cn1 was read as Diaph inh CS -1, DTT redox prof 1, G6PDH counter 9, L major viab 96*, Diaph act CS 1 and PfG6PD inh -16.
Screening Cc1nn(-c2ccccc2)c2sc(C(=O)N(CC(=O)NC(C)(C)C)Cc3ccco3)cc12 returned Diaph inh CS 18, DTT redox prof 2, G6PDH counter -3, L major viab 60*, Diaph act CS 0.8 and PfG6PD inh 0.
Screening CCn1c(/N=C/c2ccccc2NS(=O)(=O)c2ccc(C)cc2)nc2ccccc21 returned Diaph inh CS 8, DTT redox prof 0, G6PDH counter 0, L major viab 85*, Diaph act CS 0.9 and PfG6PD inh 37.
`O=S1(=O)Cc2cc3ccccc3cc2C1` gave Diaph inh CS 18, DTT redox prof 0, G6PDH counter 18, L major viab -4, Diaph act CS 0.8 and PfG6PD inh -5.
Screening COc1cc(OC)c2ccc(=O)oc2c1C(CCN1CCN(c2ccccc2)CC1)c1ccc(N(C)C)cc1 (stereo not drawn) returned PfG6PD inh 6.
`CCN(CC)C(=O)CSc1nc2c(sc(=S)n2-c2ccccc2)c(=O)n1-c1ccccc1OC` gave PfG6PD inh 9.
`Cn1c(=O)n(C)c2cc(N3CCCCC3)c(NC(=O)c3ccccc3)cc21` gave PfG6PD inh 9.
Screening Clc1cccc(Cl)c1/C=C/c1nc2ccccc2[nH]1 returned Diaph inh CS 10, DTT redox prof 0, G6PDH counter 13, L major viab 98*, Diaph act CS 0.9 and PfG6PD inh 29.
`COc1ccc(NC(=O)CN(C)C(=O)c2ccccc2OC)cc1` gave PfG6PD inh 1.
`O=C1NCC(c2ccccc2)C1C(=O)N/N=C/c1ccc(Cl)s1` (stereo not drawn) gave Diaph inh CS 12, DTT redox prof 0, G6PDH counter 9, L major viab 15, Diaph act CS 0.9 and PfG6PD inh 33.
For Cc1cc(OCCCCCNCCO)cc(C)c1Cl the results were Diaph inh CS 14, DTT redox prof -2, G6PDH counter 5, L major viab 98*, Diaph act CS 0.9 and PfG6PD inh 3.
Screening O=C(Nc1cccc(-n2cnnn2)c1)c1ccco1 returned Diaph inh CS 5, DTT redox prof 0, G6PDH counter 2, L major viab 95*, Diaph act CS 1 and PfG6PD inh 3.
Screening Cn1c(=O)[nH]c(=O)c2c1nc(Br)n2C/C=N/NC(=O)c1ccccc1 returned PfG6PD inh -9.
Fc1cccc(F)c1-n1c(CN2CCOCC2)csc1=S was read as Diaph inh CS 12, DTT redox prof 6, G6PDH counter 1, L major viab -6, Diaph act CS 0.9 and PfG6PD inh 1.
Screening CCC(C)Nc1nc(-c2cccc(OC)c2O)nc2ccccc12 (stereo not drawn) returned Diaph inh CS 18, DTT redox prof 0, G6PDH counter 10, L major viab 59*, Diaph act CS 0.8 and PfG6PD inh 37.
Screening Cc1ccc(S(=O)(=O)N2CCC(C(=O)NNC(=O)c3ccc(F)cc3)CC2)cc1 returned Diaph inh CS -2, DTT redox prof -1, G6PDH counter 8, L major viab -7, Diaph act CS 1 and PfG6PD inh 18.
Screening CCC(C)N(C)C1CCN(C(=S)Nc2cccc(OC)c2)CC1 (stereo not drawn) returned Diaph inh CS 2, DTT redox prof 0, G6PDH counter 3, L major viab 11, Diaph act CS 1 and PfG6PD inh -8.
O=C(/C=C/c1ccc(OCc2ccccc2)c(OCc2ccccc2)c1)c1cccnc1 was read as Diaph inh CS 0, DTT redox prof 1, G6PDH counter -16, L major viab 100*, Diaph act CS 1 and PfG6PD inh 22.
For NC/C(=N\O)c1ccc(Cl)cc1Cl the results were Diaph inh CS 16, DTT redox prof 0, G6PDH counter -1, L major viab 12, Diaph act CS 0.8 and PfG6PD inh -5.
O=C(NCc1ccc(Cl)cc1)c1cccc(NC(=O)c2ccccc2)c1 was read as Diaph inh CS 9, DTT redox prof 0, G6PDH counter 12, L major viab 55*, Diaph act CS 0.9 and PfG6PD inh 8.
Screening CCCC1CCC(c2nc(-c3cccnc3)no2)CC1 (stereo not drawn) returned Diaph inh CS 3, DTT redox prof 1, G6PDH counter 12, L major viab -4, Diaph act CS 1 and PfG6PD inh 2.
O=C1S/C(=C\c2ccc(N3CCOCC3)o2)C(=O)N1c1ccccc1 was read as Diaph inh CS 31, DTT redox prof 0, G6PDH counter 18, L major viab 21, Diaph act CS 0.7 and PfG6PD inh 43.
O=C1c2cc(Br)ccc2OC2C=CC=CC12 (stereo not drawn) was read as PfG6PD inh 1.
For C/C(=N\NC(=O)c1ccc(NS(=O)(=O)c2cccs2)cc1)c1ccc(Cl)cc1 the results were Diaph inh CS 17, DTT redox prof -1, G6PDH counter 5, L major viab -1, Diaph act CS 0.8 and PfG6PD inh 16.
O=C(NCc1ccco1)c1cnn2c(C(F)(F)F)cc(-c3cccs3)nc12 was read as Diaph inh CS 58*, DTT redox prof 0, G6PDH counter 9, L major viab 8, Diaph act CS 0.4 and PfG6PD inh 7.
For Cn1c(=O)c2c(nc(NCc3cccnc3)n2Cc2cccc(C(F)(F)F)c2)n(C)c1=O the results were Diaph inh CS 11, DTT redox prof -1, G6PDH counter 6, L major viab 95*, Diaph act CS 0.9 and PfG6PD inh -13.
Screening CCOC(=O)c1oc2ccc(S(=O)(=O)n3nc(-c4cc(OC)c(OC)c(OC)c4)cc3N)cc2c1C returned Diaph inh CS 21, DTT redox prof 1, G6PDH counter 6, L major viab 64*, Diaph act CS 0.8 and PfG6PD inh 4.

Assay outcomes as filed in PubChem BioAssay.
